According to ChEMBL document CHEMBL1130326, “Anti-Helicobacter pylori agents. 1. 2-(Alkylguanidino)-4-furylthiazoles and related compounds” (1997):
Converted amounts (≈) assume the structure as drawn.

How the values were obtained:
Cavia porcellus = species: Cavia porcellus; assay: inhibition of the histamine stimulated […] response in the isolated guinea pig right atrium at 1x 10 e-6 g/mL; type: functional, Cardiac atrium
How it was run: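 Isolated atrium; beating rate and contraction amplitude recorded via transducer and polygraph. Histamine hydrochloride 1 × 10^-6 g/mL added to bath and rate increase measured. Percent inhibition from histamine-induced rate increases before versus 30 min after compound.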

Rattus norvegicus = assay: inhibition of histamine stimulated gastric secretion in lumen perfused stomach of anesthetized rats at 1 mg/kg intravenously; type: functional; conditions: route intravenous
How it was run: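 Abdomen opened; gastric lumen perfused with saline throughout. Secretion stimulated by iv histamine infusion, 3 mg/kg/h. Perfusate acid titrated with 25 mM NaOH by autotitrator. n = 2.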

Helicobacter pylori [1] = assay: Evaluated for antimicrobial activity against Helicobacter pylori; type: functional
How it was run: (§1)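 Agar dilution. Test strain precultured on Brucella agar with 3% horse serum and 2% starch, 37 °C, 3 days. Suspended in buffered saline to McFarland no. 1, diluted 10²-fold, then spotted by multipoint replicator onto Brucella agar plus 7% lysed horse blood carrying serial 2-fold drug dilutions. Incubated 37 °C, 3 days, 10% CO₂. MIC taken as lowest concentration stopping macroscopic colonial growth.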

Helicobacter pylori [2] = assay: minimum inhibitory concentration was determined against Helicobacter pylori. the value in parentheses is range; type: functional, organism-based
How it was run: as §1, with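 “growth. Mean and range from 10 strains (8001, 8003, 8004, 8007, 8008, 8009, 8011, 9005, FP1530, FP1532).” for “growth.”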

Molecule | Inhibition (Cavia porcellus) [%] | inhibition in vivo at 1 mg/kg (Rattus norvegicus) [%] | MIC (Helicobacter pylori [1]) [µg/mL] | MIC (Helicobacter pylori [2]) [µg/mL]
CCCC/N=C(\N)Nc1nc(-c2ccc(CNC(C)=O)o2)cs1 | 78 | 45 | 0.21 (≈ 0.626 µM) | 
CC(=O)NCc1ccc(-c2csc(N/C(N)=N/C(C)C)n2)o1 | 27 | 32 | 2.9 (≈ 9.02 µM) | 
CC(=O)NCc1ccc(-c2nc(N=C(N)N)sc2C)o1 | 10 | 3 | 76 (≈ 259 µM) | 
CCC/N=C(\N)Nc1nc(-c2ccc(CNC(C)=O)o2)cs1 | 81 | 97 | 1.67 (≈ 5.2 µM) | 
CC(=O)NCc1ccc(-c2csc(/N=C(\N)S)n2)o1 | 0 | 11 | > 200 | 
Cc1ncc([N+](=O)[O-])n1CCO [METRONIDAZOLE] |  |  | 5.4 (≈ 31.6 µM) | 
CCCCCC/N=C(\N)Nc1nc(-c2ccc(CNC(C)=O)o2)cs1 | 79 | 44 | 0.11 (≈ 0.303 µM) | 
CC/N=C(\N)Nc1nc(-c2ccc(CNC(C)=O)o2)cs1 | 51 | 79 | 3.13 (≈ 10.2 µM) | 
CN/C(=N\CCSCc1nc[nH]c1C)NC#N [CIMETIDINE] | 43 | 53 | 1130 (≈ 4480 µM) | 
BISMUTH SUBCITRATE |  |  |  | 18
C/N=C(\N)Nc1nc(-c2ccc(CNC(C)=O)o2)cs1 | 25 | 24 | 12.5 (≈ 42.6 µM) | 
CC(=O)NCc1ccc(-c2csc(NC3=NCCN3)n2)o1 | 8 | 18 | > 100 | 
CCCCNC(=O)Nc1nc(-c2ccc(CNC(C)=O)o2)cs1 | 0 | 9 | > 100 | 
CC(=O)NCc1ccc(-c2csc(CN(C)C)n2)o1 | 6 | 4 | > 200 | 
